Compound activity as filed in PubChem BioAssay.
Rows were chosen to be rich in hits. Some 2.5% of all compounds tested hit in one or more screens of this group.
FLuc act counter: FLuc activators, initial screening, artefact control for FLuc-dependent activation tests, biochemical, ATPlite luminescence; 200,000 tested, under 10 active; AID 1027, 2008; ATPlite luciferase biochemical, 10 min; 0 = ATP-free wells, 1 = DMSO control; activation factor at 10 µM;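 active means luciferase activation factor, scaled between plate controls, of at least 2 with compound at 10 µM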
Target sequence (P08659 whole entry, looked up): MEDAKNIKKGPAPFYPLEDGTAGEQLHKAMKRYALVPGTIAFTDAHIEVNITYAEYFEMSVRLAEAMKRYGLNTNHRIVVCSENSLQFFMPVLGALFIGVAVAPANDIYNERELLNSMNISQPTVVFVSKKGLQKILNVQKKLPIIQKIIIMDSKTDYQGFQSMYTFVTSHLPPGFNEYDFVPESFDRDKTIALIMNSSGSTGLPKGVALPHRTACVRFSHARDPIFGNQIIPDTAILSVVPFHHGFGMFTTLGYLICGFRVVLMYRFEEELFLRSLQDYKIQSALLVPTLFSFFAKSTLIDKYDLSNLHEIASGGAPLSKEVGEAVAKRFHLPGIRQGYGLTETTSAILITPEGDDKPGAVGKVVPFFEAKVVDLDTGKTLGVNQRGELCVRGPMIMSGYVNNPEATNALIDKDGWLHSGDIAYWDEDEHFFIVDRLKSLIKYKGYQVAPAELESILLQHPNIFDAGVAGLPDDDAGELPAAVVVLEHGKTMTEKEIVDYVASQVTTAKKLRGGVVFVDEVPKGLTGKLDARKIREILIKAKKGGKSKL
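Material: Luciferase/luciferin reagent mix | Doses: Test compounds dosed from 2 mM stocks in 100% DMSO | Timing: 10 min incubation after luciferase reagent addition, room temperature | Measured by: Luminescence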
Diaph inh CS: diaphorase inhibitors and chemical oxidizers, primary screen, counter-screen for diaphorase-coupled primary assays, biochemical, uHTS, resorufin fluorescence; diaphorase resazurin-to-resorufin fluorescence, NADH, 16 min; bacterial (C. kluyveri) enzyme, not human; inhibition, % at 20 µM; actives 0.69% (n = 190,000); AID 1217, 2008;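 active means primary screen inhibition at 20 µM above a set limit, cut at about 50% in these data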;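 further: plate controls were DMSO with full reaction for no effect and wells lacking NADH for full effect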
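Test system: Clostridium kluyveri diaphorase enzyme / Quantity: diaphorase at 0.14 U/mL in enzyme working solution / Incubation: 16-min room-temperature incubation before reading / Benchmarks: NADH-free wells as positive control, DMSO-only neutral wells / Signal: resorufin fluorescence 544/590 nm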
FLuc inhib CS: firefly luciferase enzyme inhibitors, primary screen, artefact control for luciferase-based inhibitor screens, biochemical, luminescence, ATPLite | AID 1006, 2008 | Luciferin 4-monooxygenase (Photinus pyralis), P08659 | inhibition, % at 10 µM | actives 1.5% (n = 200,000) | 10 min;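 active means inhibition above about 50% when tested at 10 µM, limit read from the data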
Diaph act CS: compounds boosting diaphorase resazurin reduction – biochemical, uHTS, resorufin fluorescence, counter-screen for diaphorase-coupled primary assays, primary screen | Diaphorase/resazurin coupled assay, 16 min; hits give high values; 1 = vehicle wells, 0 = NADH-free wells | actives 0.005% (n = 190,000) | activation factor at 20 µM;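 active means diaphorase activity raised at least twofold by the compound at 20 µM; inactive means activation factor below 2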
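Test system: Clostridium kluyveri diaphorase, purified enzyme. Buffer or medium: 50 mM HEPES pH 7.4 buffer plus MgCl2 and Tween 20. Also added: 0.114 mM NADH and 0.1 mM resazurin, final amounts. Dosing: compound 20 µM once, DMSO 1%. Schedule: 16 min enzyme reaction, ambient temperature. Detection: fluorescence of resorufin, 544 nm excitation, 590 nm emission.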
PMI activator: activators of human PMI, primary screen, biochemical, fluorescence intensity, near-Km mannose 6-phosphate | activation factor at 20 µM | purified human PMI, coupled resazurin fluorescence, 20 min; hits give high values; 1 = vehicle control, 0 substrate-free wells | actives 0.005% (n = 190,000) | AID 1214, 2008;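 active means activation factor of 2 or more at 20 µM, relative to plate controls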
PMI act hi M6P: human PMI activators, high substrate, primary screen, biochemical, fluorescence intensity, near-saturating mannose 6-phosphate; Mannose-6-phosphate isomerase (Homo sapiens), P34949; coupled PMI enzyme assay, resazurin fluorescence, 20 min; hits give high values; 1 = untreated enzyme, 0 = substrate-free blank; activation factor at 20 µM; actives 0.34% (n = 190,000); AID 1216, 2008;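 active means activation factor of 2 or more at 20 µM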
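Test system: human phosphomannose isomerase with PGI, G6PDH, diaphorase coupling enzymes; Amount: PMI at 15 ng/mL final; Reagent: Mannose-6-phosphate 1.0 mM (near-saturating) plus 0.22 mM NADP+; Timing: 20 min, room temperature; Technique: resorufin fluorescence at Ex 544/Em 590 nm; Dosing: 20 µM single dose.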
* hit, by the source's call.

For O=C(CC(=O)c1ccccc1)Nc1cccnc1Cl the results were FLuc act counter 0.6, Diaph inh CS 9.4, FLuc inhib CS 35.9, Diaph act CS 0.9, PMI activator 0.9 and PMI act hi M6P 0.9.
Screening Oc1cccc(/C=N/N(Cc2ccccc2)c2ccccc2)c1 returned FLuc act counter 1, Diaph inh CS 16.4, FLuc inhib CS -4.7, Diaph act CS 0.8, PMI activator 0.9 and PMI act hi M6P 0.9.
CN(C)c1ccc(-c2nc3ccccc3n2C)cc1 was read as FLuc act counter 0, Diaph inh CS 9.6, FLuc inhib CS 95.9*, Diaph act CS 0.9, PMI activator 1.2 and PMI act hi M6P 1.
Cc1nnc(NC(=O)c2ccc3c(c2)C(=O)N(CC2CCCO2)C3=O)s1 (configuration not stated) was read as FLuc act counter 0.3, Diaph inh CS 4.1, FLuc inhib CS 67.1*, Diaph act CS 1, PMI activator 0.8 and PMI act hi M6P 1.
For CS(=O)(=O)c1nc(-c2ccc(Br)cc2)n[nH]1 the results were FLuc act counter 1, Diaph inh CS 3.6, FLuc inhib CS -0.1, Diaph act CS 1, PMI activator 1.2 and PMI act hi M6P 1.
COCc1cc(CN2CCCC2)c(O)c2ncccc12 was read as FLuc act counter 1, Diaph inh CS 44.0, FLuc inhib CS -1.7, Diaph act CS 0.6, PMI activator 0.6 and PMI act hi M6P 0.6.
`Cc1ccc(NC(=O)[C@@H](NC(=O)c2cccc(S(=O)(=O)N3CCOCC3)c2)C(C)C)cc1C` gave FLuc act counter 1, Diaph inh CS 22.6, FLuc inhib CS -2.9, Diaph act CS 0.8, PMI activator 0.9 and PMI act hi M6P 0.9.
For O=c1c2c(nc3nc(NCc4cccc5ccccc45)[nH]n13)CCC2 the results were FLuc act counter 1, Diaph inh CS 13.2, FLuc inhib CS -1.8, Diaph act CS 0.9, PMI activator 1.1 and PMI act hi M6P 0.4.
O=C(N/N=C/c1ccc([N+](=O)[O-])cc1)c1ccc2nc[nH]c2c1 was read as FLuc act counter 0.9, Diaph inh CS -9.9, FLuc inhib CS 14.3, Diaph act CS 1.1, PMI activator 1 and PMI act hi M6P 1.1.
`Nc1[nH]n2c(=O)cc(-c3ccccc3)nc2c1N=Nc1ccccc1` gave FLuc act counter 0.9, Diaph inh CS 67.3*, FLuc inhib CS 6.5, Diaph act CS 0.3, PMI activator 0.7 and PMI act hi M6P 1.
Screening COc1ccc(-c2csc(C3=C(O)CN(CCCN4CCCC4=O)C3=N)n2)cc1OC returned FLuc act counter 0.4, Diaph inh CS 18.4, FLuc inhib CS 55.9*, Diaph act CS 0.8, PMI activator 0.9 and PMI act hi M6P 0.9.
CC(=O)Nc1ccc(-c2cc(-c3ccccc3)nc(-c3ccccc3)n2)cc1 was read as FLuc act counter 1, Diaph inh CS 13.6, FLuc inhib CS 0.1, Diaph act CS 0.9, PMI activator 0.8 and PMI act hi M6P 0.9.
Screening O=C(Nc1nc(-c2nc3ccccc3s2)cs1)C1CC1 returned FLuc act counter 0.5, Diaph inh CS 17.7, FLuc inhib CS 54.5*, Diaph act CS 0.8, PMI activator 0.8 and PMI act hi M6P 0.9.
Screening COc1ccc(C(=O)n2nc(-c3ccccc3)nc2N)cc1OC returned FLuc act counter 1, Diaph inh CS 3.6, FLuc inhib CS 4.7, Diaph act CS 1, PMI activator 0.9 and PMI act hi M6P 1.
`CNC1=C(N(C(C)=O)c2ccc(Br)cc2)C(=O)c2ccccc2C1=O` gave FLuc act counter 1, Diaph inh CS 40.7, FLuc inhib CS 1.2, Diaph act CS 0.6, PMI activator 0.6 and PMI act hi M6P 0.4.
`CCN(CC)S(=O)(=O)c1cccc(-c2n[nH]c(=S)n2/N=C/c2ccc(OC(F)F)cc2)c1` gave FLuc act counter 1.1, Diaph inh CS 52.9*, FLuc inhib CS -14.1, Diaph act CS 0.5, PMI activator 0.8 and PMI act hi M6P 0.9.
Clc1ccc(OCc2nc(-c3ccccn3)no2)c(Br)c1 was read as FLuc act counter 0.3, Diaph inh CS 13.5, FLuc inhib CS 70.3*, Diaph act CS 0.9, PMI activator 0.9 and PMI act hi M6P 0.9.
`Cc1nn2cc(-c3ncc(C(F)(F)F)cc3Cl)cnc2c1Br` gave FLuc act counter 0.7, Diaph inh CS -1.2, FLuc inhib CS 25.5, Diaph act CS 1, PMI activator 1 and PMI act hi M6P 1.
CCc1ccc(N(CC(=O)NCc2ccc(F)cc2)C(=O)c2csnn2)cc1 was read as FLuc act counter 1, Diaph inh CS -6.3, FLuc inhib CS -2.4, Diaph act CS 1.1, PMI activator 1 and PMI act hi M6P 1.
For COc1ccc(/C(N)=N/OC(=O)c2cccc([N+](=O)[O-])c2)cc1OC the results were FLuc act counter 1.1, Diaph inh CS 16.5, FLuc inhib CS -8.8, Diaph act CS 0.8, PMI activator 0.9 and PMI act hi M6P 0.9.
`COc1ccc(-c2nc3ccccc3s2)cc1O` gave FLuc act counter 0.1, Diaph inh CS 21.6, FLuc inhib CS 91.2*, Diaph act CS 0.8, PMI activator 0.9 and PMI act hi M6P 0.9.
For COc1ccc(/C=N\n2nnc3ccccc32)cc1 the results were FLuc act counter 0.3, Diaph inh CS 4.0, FLuc inhib CS 68.8*, Diaph act CS 1, PMI activator 1 and PMI act hi M6P 1.
`COc1ccc(-c2nc(C(=O)O)cs2)cc1OC` gave FLuc act counter 1, Diaph inh CS -8.1, FLuc inhib CS -0.5, Diaph act CS 1.1, PMI activator 1.1 and PMI act hi M6P 1.
CCC(=O)OCCNc1cc(Sc2nc3ccccc3s2)c2nonc2c1[N+](=O)[O-] was read as FLuc act counter 1, Diaph inh CS 58.3*, FLuc inhib CS -3.4, Diaph act CS 0.4, PMI activator 0.8 and PMI act hi M6P 1.
`O=C(N=Nc1ccc(NOC(=O)c2ccccc2Br)cc1)c1ccccc1O` gave FLuc act counter 0.4, Diaph inh CS 64.7*, FLuc inhib CS 61.2*, Diaph act CS 0.4, PMI activator 0.7 and PMI act hi M6P 0.3.
